The values that follow come from ChEMBL document CHEMBL1138022, “Structurally simplified macrolactone analogues of halichondrin B” (Bioorg Med Chem Lett, 2004).

The IC50 is the midpoint of a concentration-inhibition curve. A higher IC50 goes with weaker potency in that assay. By IC99 is commonly meant the concentration at which the effect reaches the 99% level. Low readings indicate an effect from little substance, high ones a need for much substance.

Test [1] has as its system DLD-1. Briefly: In vitro inhibitory concentration required to inhibit the growth of DLD-1 cells under continuous exposure conditions for 3-4 days. The class given is functional, cell-based. The note with it: Homo sapiens. Summed up:
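Human colon cancer DLD-1 cells were exposed to compound continuously for 3–4 days and growth inhibition was measured. IC50 is given ± SEM, with n the number of experiments.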

Test [2] has as its system U-937. Briefly: In vitro inhibitory concentration required to inhibit the growth of U937 cells was determined by mitotic block reversibility assay. The note with it: Homo sapiens. The class given is functional. Summed up:
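Reversibility assay in human histiocytic lymphoma U937 cells. After drug washout, flow cytometry scored whether a complete mitotic block was still maintained 10 h later.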

For test [3], the system named is P388. The experiment in a line: Fold resistance calculated as the inhibition concentration ratio between retrovirally transformed P388/VMDRC.04 and parental P388 cells. The class given is functional. Summed up:
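P-glycoprotein-mediated efflux assessed in murine P388/VMDRC.04, a retrovirally transformed multidrug-resistant subline of P388/S leukemia cells, alongside parental P388 cells. Growth inhibition IC50 was measured in each line. Fold resistance is the IC50 ratio of P388/VMDRC.04 to parental P388.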

Some results are limits rather than exact numbers.

On to `C=C1C[C@@H]2CC[C@@]34C[C@@H]5O[C@@H]6C(O[C@H]7CC[C@H](CC(=O)O[C@@H]8[C@H](OC)[C@H](CC(O)CO)O[C@H]8C[C@H]8O[C@@H](CC[C@@H]1O2)C[C@@H](C)C8=C)O[C@@H]7[C@@H]6O3)[C@H]5O4` (stereo partly drawn), for which 220 nM corresponded to half-maximal inhibition in test [1] (IC50).

With `C=C1C[C@@H]2CC[C@@]34C[C@@H]5O[C@@H]6C(O[C@H]7CC[C@H](CC(=O)O[C@@H]8[C@@H](OC)[C@@H](O)[C@H](CCO)O[C@H]8C[C@H]8O[C@@H](CC[C@@H]1O2)C[C@@H](C)C8=C)O[C@@H]7[C@@H]6O3)[C@H]5O4`, the 99% effect level in test [2] (IC99) was put at 0.1 µM. Besides, in test [1], the IC50 amounted to 1.8 nM. Besides, in test [3], the FR is reported as 12.

Consider `C=C1C[C@@H]2CC[C@@]34C[C@@H]5O[C@@H]6C(O[C@H]7CC[C@H](CC(=O)O[C@@H]8[C@@H](OC)[C@H](C[C@@H](O)CO)O[C@H]8C[C@H]8O[C@@H](CC[C@@H]1O2)C[C@@H](C)C8=C)O[C@@H]7[C@@H]6O3)[C@H]5O4`, for which it took 0.03 µM to reach the 99% level in test [2] (IC99). The IC50 in test [1] is 1.4 nM. In addition, the FR in test [3] is reported as 8.8.

On to `C=C1C2C[C@@H]3O[C@@H](C[C@H](O)CO)[C@H](OC)[C@H]3OC(=O)C[C@H]3CC[C@@H]4OC5[C@H]6O[C@H]7C[C@](CC[C@H]8CC(=C)[C@H](CC[C@@H](C[C@H]1C)O2)O8)(OC6[C@H]4O3)O[C@H]57`, for which, in test [2], the IC99 stood at 0.1 µM. Besides, in test [1], the IC50 came to 6.4 nM. Besides, the FR in test [3] was 8.2.

In turn, `C=C1C[C@@H]2CC[C@@]34C[C@@H]5O[C@@H]6C(O[C@H]7CC[C@H](CC(=O)O[C@@H]8[C@@H](C)[C@H](O)[C@H](CCO)O[C@H]8C[C@H]8O[C@@H](CC[C@@H]1O2)C[C@@H](C)C8=C)O[C@@H]7[C@@H]6O3)[C@H]5O4` came in with an IC99 in test [2] of 0.17 µM. In test [1], this compound showed an IC50 of 2.5 nM. In addition, the FR in test [3] is 5.6.

With `C=C1C[C@@H]2CC[C@@]34C[C@@H]5O[C@@H]6C(O[C@H]7CC[C@H](CC(=O)O[C@@H]8[C@@H](OCC)[C@@H](O)[C@H](CC(O)CO)O[C@H]8C[C@H]8O[C@@H](CC[C@@H]1O2)C[C@@H](C)C8=C)O[C@@H]7[C@@H]6O3)[C@H]5O4` (stereo partly drawn), half-maximal inhibition in test [1] (IC50) was put at 490 nM. This counts as sub-micromolar.

Regarding `C=C1C[C@@H]2CC[C@@]34C[C@@H]5O[C@@H]6C(O[C@H]7CC[C@H](CC(=O)O[C@@H]8[C@@H](OC)[C@H](C[C@@H](O)CC(O)CO)O[C@H]8C[C@H]8O[C@@H](CC[C@@H]1O2)C[C@@H](C)C8=C)O[C@@H]7[C@@H]6O3)[C@H]5O4` (stereo partly drawn), the concentration for an effect of 99% (IC99) in test [2] was found to be 0.03 µM. The compound further returned an IC50 in test [1] of 1.9 nM. Also, the FR in test [3] was 15.

For the compound `C=C1C[C@@H]2CC[C@@]34C[C@@H]5O[C@@H]6C(O[C@H]7CC[C@H](CC(=O)O[C@@H]8[C@@H](OC)[C@H](O)[C@H](CCO)O[C@H]8C[C@H]8O[C@@H](CC[C@@H]1O2)C[C@@H](C)C8=C)O[C@@H]7[C@@H]6O3)[C@H]5O4`, in test [2], it took 0.3 µM to reach the 99% level (IC99). In test [1], this compound registered an IC50 of 1.8 nM. In addition, the FR in test [3] is given as 10.

`C=C1C[C@@H]2CC[C@@]34C[C@@H]5O[C@@H]6C(O[C@H]7CC[C@H](CC(=O)O[C@@H]8[C@@H](OC)[C@H](CO)O[C@@H]8C[C@H]8O[C@@H](CC[C@@H]1O2)C[C@@H](C)C8=C)O[C@@H]7[C@@H]6O3)[C@H]5O4` showed an IC50 in test [1] of over 1000 nM.

`C=C1C[C@@H]2CC[C@@]34C[C@@H]5O[C@@H]6C(O[C@H]7CC[C@H](CC(=O)O[C@@H]8[C@@H](OC)[C@H](OC)[C@H](CCO)O[C@H]8C[C@H]8O[C@@H](CC[C@@H]1O2)C[C@@H](C)C8=C)O[C@@H]7[C@@H]6O3)[C@H]5O4` came in with a 99% effect concentration (IC99) in test [2] of over 1 µM. Besides, the IC50 in test [1] turned out to be 2.1 nM. In addition, the FR in test [3] was 2.6.

Take `C=C1C[C@@H]2CC[C@@]34C[C@@H]5O[C@@H]6C(O[C@H]7CC[C@H](CC(=O)O[C@H]8[C@@H](OC)[C@H](CC(O)CO)O[C@H]8C[C@H]8O[C@@H](CC[C@@H]1O2)C[C@@H](C)C8=C)O[C@@H]7[C@@H]6O3)[C@H]5O4` (stereo partly drawn): the IC50 in test [1] was over 1000 nM.

For the compound `C=C1C[C@@H]2CC[C@@]34C[C@@H]5O[C@@H]6C(O[C@H]7CC[C@H](CC(=O)O[C@@H]8[C@@H](OC)[C@H](CCO)O[C@H]8C[C@H]8O[C@@H](CC[C@@H]1O2)C[C@@H](C)C8=C)O[C@@H]7[C@@H]6O3)[C@H]5O4`, it took 0.1 µM to reach the 99% level in test [2] (IC99). In test [1], the 50% inhibitory concentration (IC50) amounted to 0.97 nM. Besides, the FR in test [3] was 2.8.

`C=C1C[C@@H]2CC[C@@]34C[C@@H]5O[C@@H]6C(O[C@H]7CC[C@H](CC(=O)O[C@@H]8[C@@H](OC)[C@H](CCC(=O)C(F)(F)F)O[C@H]8C[C@H]8O[C@@H](CC[C@@H]1O2)C[C@@H](C)C8=C)O[C@@H]7[C@@H]6O3)[C@H]5O4` returned an IC99 in test [2] of 0.03 µM. This compound registered an IC50 in test [1] of 0.67 nM. For the same compound, the FR in test [3] was 4.5.

In turn, `C=C1C[C@@H]2CC[C@@]34C[C@@H]5O[C@@H]6C(O[C@H]7CC[C@H](CC(=O)O[C@@H]8[C@@H](OC)[C@@H](C[C@H](O)CO)O[C@H]8C[C@H]8O[C@@H](CC[C@@H]1O2)C[C@@H](C)C8=C)O[C@@H]7[C@@H]6O3)[C@H]5O4` yielded a 99% effect concentration (IC99) in test [2] of 0.015 µM. The compound further displayed a half-maximal inhibitory concentration (IC50) in test [1] of 0.67 nM. The FR in test [3] is on record as 6.2.

For the compound `C=C1C[C@@H]2CC[C@@]34C[C@@H]5O[C@@H]6C(O[C@H]7CC[C@H](CC(=O)O[C@@H]8[C@@H](OC)[C@@H]9OC(C)(C)OC[C@@H]9O[C@H]8C[C@H]8O[C@@H](CC[C@@H]1O2)C[C@@H](C)C8=C)O[C@@H]7[C@@H]6O3)[C@H]5O4`, the concentration for an effect of 99% (IC99) in test [2] is over 1 µM. In test [1], this compound came in with an IC50 of 11 nM. In addition, in test [3], the FR is on record as 1.7.

With `C=C1C2C[C@@H]3O[C@H](C[C@@H](O)CO)[C@H](OC)[C@H]3OC(=O)C[C@H]3CC[C@@H]4OC5[C@H]6O[C@H]7C[C@](CC[C@H]8CC(=C)[C@H](CC[C@@H](C[C@H]1C)O2)O8)(OC6[C@H]4O3)O[C@H]57`, in test [2], the IC99 amounted to 0.02 µM. In test [1], this compound yielded a half-maximal inhibitory concentration (IC50) of 0.67 nM. Further, the FR in test [3] was 9.3.

In turn, `C=C1C[C@@H]2CC[C@@]34C[C@@H]5O[C@@H]6C(O[C@H]7CC[C@H](CC(=O)O[C@@H]8[C@@H](C)[C@@H]9O[C@H](CO)[C@@H](O)C[C@@H]9O[C@H]8C[C@H]8O[C@@H](CC[C@@H]1O2)C[C@@H](C)C8=C)O[C@@H]7[C@@H]6O3)[C@H]5O4` had a concentration for an effect of 99% (IC99) in test [2] of 0.22 µM. The compound also yielded an IC50 in test [1] of 3.4 nM. Moreover, the FR in test [3] was 12.

In test [2], `C=C1C[C@@H]2CC[C@@]34C[C@@H]5O[C@@H]6C(O[C@H]7CC[C@H](CC(=O)O[C@H]8C(CC9OC(CCC1O2)C[C@@H](C)C9=C)O[C@H]1C[C@H]2O[C@@]9(C[C@@H]%10O[C@]%11(C[C@H](C)[C@@H]%12O[C@H]([C@@H](O)C[C@@H](O)CO)C[C@@H]%12O%11)C[C@H](C)[C@@H]%10O9)C[C@H]2O[C@H]1[C@@H]8C)O[C@@H]7[C@@H]6O3)[C@H]5O4` (stereo partly drawn) gave an IC99 of 0.025 µM. The compound also had a 50% inhibitory concentration (IC50) in test [1] of 0.74 nM. Moreover, in test [3], the FR is reported as 2.8.

With `C=C1C[C@@H]2CC[C@@]34C[C@@H]5O[C@@H]6C(O[C@H]7CC[C@H](CC(=O)O[C@@H]8[C@@H](OC)[C@H](CO)O[C@H]8C[C@H]8O[C@@H](CC[C@@H]1O2)C[C@@H](C)C8=C)O[C@@H]7[C@@H]6O3)[C@H]5O4`, the 99% effect level in test [2] (IC99) was put at 0.1 µM. Also, in test [1], it took 1 nM to reach half-maximal inhibition (IC50). For the same compound, in test [3], the FR was 2.8.

As for `C=C1C[C@@H]2CC[C@@]34C[C@@H]5O[C@@H]6C(O[C@H]7CC[C@H](CC(=O)O[C@@H]8[C@@H](OC)[C@H](O)[C@H](CO)O[C@H]8C[C@H]8O[C@@H](CC[C@@H]1O2)C[C@@H](C)C8=C)O[C@@H]7[C@@H]6O3)[C@H]5O4`, in test [2], the 99% effect level (IC99) was put at 0.3 µM. In addition, 2.6 nM corresponded to half-maximal inhibition in test [1] (IC50). Moreover, in test [3], the FR was 8.5.

As to `C=C1C[C@@H]2CC[C@@]34C[C@@H]5O[C@@H]6C(O[C@H]7CC[C@H](CC(=O)O[C@@H]8[C@@H](OC)[C@@H](O)CO[C@H]8C[C@H]8O[C@@H](CC[C@@H]1O2)C[C@@H](C)C8=C)O[C@@H]7[C@@H]6O3)[C@H]5O4`, the IC50 in test [1] is over 1000 nM.
